The record followed here is ChEMBL document CHEMBL1123305, “Synthesis and gastric antisecretory properties of alpha chain diene derivatives of misoprostol” (1986).

The test system of experiment [1] is Canis familiaris. In words: Intravenous gastric antisecretory activity against histamine-stimulated Heidenhain Pouch (HP) dogs at 1 ug/kg. The class given is functional. To be noted: Canis lupus familiaris, Stomach. In short, it runs like this: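 Conscious, 18-h-fasted Heidenhain pouch dogs in Pavlov stands, iv 0.15 M NaCl infusion, used at most weekly. Histamine 1.0 mg/h was infused after a 15–30-min basal period. At steady state (about 1 h), a single iv bolus was given in ethanol stock diluted with isoosmotic pH 7.4 phosphate buffer (≤20% ethanol). Acid was titrated to pH 7.0 over 15-min collections; percent inhibition was taken from maximum inhibition of total acid output.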

The species named for experiment [2] is Canis familiaris. In words: Oral gastric antisecretory effect in histamine-stimulated Heidenhain Pouch (HP) dogs. To be noted: Canis lupus familiaris, Stomach, in the assay text read “gastric fistula (GF)” for “Heidenhain Pouch (HP)”. It is filed as functional. In short, it runs like this:
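Conscious gastric fistula dogs, 4–12 per dose, three doses. After a 30-min basal period, drug was given intragastrically via dosing plug and the cannula closed for 30 min. Histamine was then infused at 15 μg/kg per h, with 30-min collections for 4 h. Acid was titrated to pH 7.0. ED50 is the dose giving 50% inhibition of 4-h total acid output. Relative potency and 95% limits came from bioassay analysis.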

Experiment [3] is described as follows: Ratio of ED50 value of diarrheal effect to that of ED50 value of antisecretory effect. The class given is functional. In a few lines: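 Ratio of rat oral diarrheal ED50 at 8 h to intragastric antisecretory ED50 in histamine-stimulated gastric fistula dogs (4-h total acid output).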
The species entered for experiment [4] is Canis familiaris. Kind of experiment: Relative gastric antisecretory effect in histamine-stimulated gastric fistula (GF) dogs. To be noted: Canis lupus familiaris, Stomach.
For the next experiment, the species on record is Rattus norvegicus. Kind of experiment: Effect determining the diarrheagenic activity in rats. The class given is functional. In short, it runs like this: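 Adult male Charles River rats (210–230 g), housed singly and fasted 24 h, n = 6–12. Logarithmically graded oral doses were given. Diarrhea was scored all-or-none hourly to 8 h. ED50 and approximate asymptotic 95% confidence limits came from a maximum-likelihood logistic dose–response fit.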

Compound `CCCCC(C)(O)C/C=C/[C@H]1[C@H](O)CC(=O)[C@@H]1CC/C=C\C=C\C(=O)OC` (stereo not given in full) had an inhibition in vivo at 0.001 mg/kg with Canis familiaris [1] of 41%.

With `CCCCC(C)(O)C/C=C/[C@H]1[C@H](O)CC(=O)[C@@H]1C/C=C/C=C/CC(=O)OC` (stereo not given in full), the inhibition in vivo at 0.001 mg/kg in the experiment with Canis familiaris [1] amounted to 21%.

Consider `CCCCC(C)(O)C/C=C/[C@H]1[C@H](O)CC(=O)[C@@H]1C/C=C\C=C\CC(=O)OC` (stereo not given in full), for which the ED50 was determined as 0.08 µg/kg in the experiment filed under Canis familiaris [2] and 0.57 mg/kg in the experiment filed under Rattus norvegicus. The Ratio in experiment [3] amounted to 7120. Moreover, the Relative potency in the experiment filed under Canis familiaris [4] was determined as 0.31. The same compound had an inhibition in vivo at 0.001 mg/kg in the experiment with Canis familiaris [1] of 83%.

In the experiment on Canis familiaris [1], `CCCCC(C)(O)C/C=C/[C@H]1[C@H](O)CC(=O)[C@@H]1C/C=C/C/C=C/C(=O)OC` (stereo not given in full) registered an inhibition in vivo at 0.001 mg/kg of 68%.

Take `CCCCC(C)(O)C/C=C/[C@H]1[C@H](O)CC(=O)[C@@H]1CC/C=C\CCC(=O)OC` (stereo not given in full) [ENISOPROST]: the figures for the ED50 in the experiment listed under Canis familiaris [2] and in the experiment filed under Rattus norvegicus were 0.05 µg/kg and 0.062 mg/kg, respectively. Also, the Ratio in experiment [3] stood at 1240. Moreover, in the experiment listed under Canis familiaris [4], the Relative potency came out at 1. The same compound yielded an inhibition in vivo at 0.001 mg/kg with Canis familiaris [1] of 92%.

In turn, `CCCCC(C)(O)C/C=C/[C@H]1[C@H](O)CC(=O)[C@@H]1CC/C=C/C=C/C(=O)OC` (stereo not given in full) had an inhibition in vivo at 0.001 mg/kg in the experiment with Canis familiaris [1] of 53%.

Regarding `CCCCC(C)(O)C/C=C/[C@H]1[C@H](O)CC(=O)[C@@H]1C/C=C\C/C=C/C(=O)OC` (stereo not given in full), the inhibition in vivo at 0.001 mg/kg with Canis familiaris [1] stood at 0%.

Turning to `CCCCC(C)(O)C/C=C/[C@H]1[C@H](O)CC(=O)[C@@H]1CCCCCCC(=O)OC` (stereo not given in full) [MISOPROSTOL], the ED50 in the experiment listed under Canis familiaris [2] worked out at 0.28 µg/kg. Also, in experiment [3], the Ratio worked out at 1310. The Relative potency in the experiment listed under Canis familiaris [4] was 0.08. In addition, 0.001 mg/kg produced 79% inhibition in vivo in the experiment on Canis familiaris [1].

Compound `CCCCC(C)(O)C/C=C/[C@H]1[C@H](O)CC(=O)[C@@H]1C/C=C/C=C\CC(=O)OC` (stereo not given in full) yielded an inhibition in vivo at 0.001 mg/kg in the experiment with Canis familiaris [1] of 96%.

By inhibition in vivo is commonly meant the drop in the measured response relative to a control, in per cent. Read a low inhibition in vivo as little suppression. One may read the ED50 as the dose at which the effect has come halfway, by size or by number of responders. Low values mean greater potency, high ones weaker potency.
